# Only some compounds are listed: those with a hit (about 2.3% of all), similar ones and a draw of the others.
# TRPC4 act – activators of mouse TRPC4 channel, primary screen, Fluo4 calcium, HEK293 TRPC4beta/mu-opioid cells; Short transient receptor potential channel 4 (Mus musculus), Q9QUQ5; Fluo4 calcium fluorescence; hits give high values; B-score at 10 µM; hit rate 0.49% among 310,000; AID 2237, 2010;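 active = B-score above 5 SD of library B-scores, and initial fluorescence ratio not above library mean plus 5 SD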;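 note: positive B-score marks a calcium rise read as TRPC4 activation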
# Target sequence (Q9QUQ5 whole entry, looked up): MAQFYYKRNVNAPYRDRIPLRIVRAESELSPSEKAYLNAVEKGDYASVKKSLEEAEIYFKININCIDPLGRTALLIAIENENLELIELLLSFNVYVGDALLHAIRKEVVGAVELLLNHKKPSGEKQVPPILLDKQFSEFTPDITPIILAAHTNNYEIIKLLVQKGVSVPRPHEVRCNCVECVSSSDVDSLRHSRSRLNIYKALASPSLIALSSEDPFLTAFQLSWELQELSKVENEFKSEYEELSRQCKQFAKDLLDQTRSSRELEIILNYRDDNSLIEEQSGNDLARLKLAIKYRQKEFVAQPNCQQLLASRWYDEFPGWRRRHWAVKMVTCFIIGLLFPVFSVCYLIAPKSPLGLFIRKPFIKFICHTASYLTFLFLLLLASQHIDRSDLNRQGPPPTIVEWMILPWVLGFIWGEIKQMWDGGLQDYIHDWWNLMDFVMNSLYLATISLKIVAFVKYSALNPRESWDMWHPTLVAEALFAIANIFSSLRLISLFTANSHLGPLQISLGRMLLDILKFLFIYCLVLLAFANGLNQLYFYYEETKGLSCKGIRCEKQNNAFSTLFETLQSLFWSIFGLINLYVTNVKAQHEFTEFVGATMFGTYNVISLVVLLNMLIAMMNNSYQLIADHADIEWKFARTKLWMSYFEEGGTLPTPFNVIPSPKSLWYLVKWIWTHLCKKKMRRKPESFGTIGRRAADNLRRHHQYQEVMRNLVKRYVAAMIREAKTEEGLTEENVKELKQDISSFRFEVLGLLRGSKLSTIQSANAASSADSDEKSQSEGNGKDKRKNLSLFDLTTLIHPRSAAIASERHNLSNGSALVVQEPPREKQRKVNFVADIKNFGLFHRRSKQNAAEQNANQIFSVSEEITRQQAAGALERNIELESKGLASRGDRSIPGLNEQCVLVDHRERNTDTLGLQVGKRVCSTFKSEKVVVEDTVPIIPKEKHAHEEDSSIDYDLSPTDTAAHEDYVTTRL
#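 Technique: kinetic Fluo4 calcium fluorescence; Test system: TRPC4beta and mu-opioid receptor HEK293 stable cells; Measure: B-scored integrated calcium fluorescence ratio; Benchmarks: low control buffer alone, high control maximal DAMGO; Schedule: 45 min room-temperature Fluo4 loading, 110 s read.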
# TRPC6 inhibitor – mouse TRPC6 channel inhibitors, primary screen, cell-based, HEK293, membrane potential dye | hit rate 1.1% among 310,000 | ACh-evoked depolarization; hits give low values | B-score at 10 µM;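 active = B-score under library mean minus 3 SD, initial fluorescence not abnormally high, positive integrated signal ratio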;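 note: B-score derived from integrated fluorescence ratio over the kinetic read; more negative B-score means stronger inhibition of depolarization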
# TRPC6 activator – mouse TRPC6 channel activators, primary screen, cell-based, HEK293, membrane potential dye; Short transient receptor potential channel 6 (Mus musculus), Q61143; HEK293-TRPC6 membrane potential dye fluorescence; hits give high values; B-score at 10 µM; hit rate 0.13% among 310,000; AID 2550, 2010;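 active = B-score of the integrated fluorescence ratio above library mean plus 3 SD, and starting fluorescence ratio within library mean plus 5 SD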;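 note: higher score means more depolarization so channel activation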
# TRPC4 potent – positive allosteric modulators of TRPC4, primary screen, cell-based, mouse TRPC4beta, HEK293 mu-opioid, Fluo-4 calcium; AID 2227, 2009; DAMGO EC20, Fluo-4 Ca2+ flux; hits give high values; hit rate 0.42% among 310,000; B-score at 10 µM;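 active = B-score of calcium response area above 5 SD of library B-scores, with initial fluorescence ratio within 5 SD of library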;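 note: B-score of integrated fluorescence ratio over time as area under calcium response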
# TRPC4 inh – inhibitors of mouse TRPC4 channel, primary screen, Fluo4 calcium, HEK293 TRPC4beta/mu-opioid cells. hit rate 0.39% among 300,000. Short transient receptor potential channel 4 (Mus musculus), Q9QUQ5. DAMGO-evoked Fluo4 calcium flux; hits give low values. AID 2247, 2010. B-score at 10 µM;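 active = B-score over 3 SD under the library average, no early fluorescence shift, positive overall ratio signal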
#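 Assay system: TRPC4beta/mu-opioid receptor HEK293 cell line; compound dosing: single concentration per test compound; detection: Fluo4 Ca2+ flux fluorescence; evaluation: per-well B score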
# TRPC4 sel inh 2 – second check of whether TRPC6 inhibitors also affect mouse TRPC4; shares compounds with TRPC6 inhibitor; HEK293 TRPC4/MOR, membrane potential dye fluorescence; channel activated by saturating DAMGO dose; inhibition, % at 10 µM; hit rate 42% among 920;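 active = compounds whose fluorescence signal differed from control wells by over 3 SD, either direction, in both duplicate plates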
# TRPC4 spec – mouse TRPC4 modulation by TRPC6 hits, confirmation, selectivity assay for TRPC6 inhibitor project, cell-based, HEK293 TRPC4/mu-opioid, membrane potential dye. shares compounds with TRPC6 inhibitor. membrane potential fluorescence. activity change, negative = inhibition, % at 10 µM. hit rate 61% among 920;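 active = rise or fall in signal beyond 3 SD of buffer-only wells in both replicate plates, either sign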;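 note: integrated kinetic ratio of fluorescence range over baseline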
# HEK293 MPD ctr 2-1 – nonspecific membrane potential effects, parental HEK293, confirmation, counter-screen for TRPC6 inhibitor project, cell-based, second counter screen; shares compounds with TRPC6 inhibitor; parental HEK293 membrane potential dye fluorescence; maximal acetylcholine challenge after compound addition; signal change vs control, % at 10 µM; hit rate 31% among 920; AID 2779, 2010;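 active = membrane potential signal moving either way by over 3 SD of the maximum-effect control, in both duplicate plates, meaning non-specific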
# HEK293 MPD ctr-1 – membrane potential modulation in parental HEK293, confirmation, counter-screen for TRPC6 inhibitor project, cell-based. shares compounds with TRPC6 inhibitor. parental HEK293 membrane potential dye fluorescence. membrane potential signal change, % at 10 µM. hit rate 60% among 920. AID 2780, 2010;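 active = membrane potential signal shifting up or down by more than 3 SD of buffer-only wells, on both duplicate plates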
# HEK293 MPD ctr-2 – parental HEK293 membrane potential modulation, confirmation, counter-screen for TRPC6 modulator project, cell-based; shares compounds with TRPC6 inhibitor; membrane potential dye fluorescence; hit rate 51% among 2,400; membrane potential signal change, % at 10 µM; AID 488924, 2010;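 active = membrane potential signal moves up or down beyond 5 SD from buffer-only wells, on both duplicate plates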
# HEK293 MPD ctr 2-2 – parental HEK293 nonspecific activity of TRPC6 modulators, second screen | shares compounds with TRPC6 inhibitor | inhibition, % at 10 µM | hit rate 14% among 2,400 | membrane potential dye fluorescence; after compound, maximal acetylcholine stimulation | AID 488926;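 active = membrane potential signal drops by more than 5 SD from the mean control signal, in both duplicate plates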;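 note: plate controls were acetylcholine ECmax control wells for no effect and buffer only wells for full effect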
# TRPC4 ctr mod – TRPC4 modulation by TRPC6 hit compounds, confirmation, selectivity assay for TRPC6 modulator project, cell-based, HEK293 TRPC4/mu-opioid, membrane potential dye, mouse; shares compounds with TRPC6 inhibitor; membrane potential fluorescence; percent change from control (negative = decrease, positive = increase), % at 10 µM; hit rate 69% among 2,400; AID 488927, 2010;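 active = membrane potential signal moved up or down beyond 5 SD of buffer control wells, in both duplicate plates, actives on both sides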;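 note: plate controls were assay buffer wells for no effect and DAMGO maximal-effect wells for full effect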
# TRPC4/MOR inh 2 – second selectivity test of TRPC6 modulators against mouse TRPC4 | AID 488928 | HEK293 TRPC4/mu-opioid, membrane potential dye fluorescence; stimulated with maximal-effect DAMGO | inhibition, % at 10 µM | shares compounds with TRPC6 inhibitor | hit rate 55% among 2,400;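 active = drop in membrane potential signal beyond 5 SD of the control wells in both duplicate plates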;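 note: TRPC4 counter screen for TRPC6 hits run under conditions tuned for TRPC6 not TRPC4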
# TRPC6 block conf – mouse TRPC6 channel inhibitors, confirmation, HEK293 cells, membrane potential dye, duplicate; AID 488960, 2010; ACh-evoked depolarization; shares compounds with TRPC6 inhibitor; hit rate 43% among 3,300; inhibition, % at 10 µM;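 active = fluorescence ratio falls more than 5 SD below the full-stimulation control mean, in both duplicate runs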;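 note: integrated fluorescence ratio of peak minus minimum over baseline after agonist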
# TRPC6 act conf – mouse TRPC6 channel activators, confirmation, HEK293 cells, membrane potential dye, duplicate; shares compounds with TRPC6 inhibitor; HEK293-TRPC6 membrane potential dye fluorescence, FDSS; activation, % at 10 µM; hit rate 11% among 2,800;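 active = ratio signal rise beyond 5 SD above unstimulated control wells' mean, seen in both duplicate runs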;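 note: plate controls were buffer EC0 wells for no effect and acetylcholine ECmax response for full effect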
# An asterisk follows results filed as active; i = inactive; x = no result shown.
SMILES,TRPC4 act,TRPC6 inhibitor,TRPC6 activator,TRPC4 potent,TRPC4 inh,TRPC6 block conf,TRPC6 act conf,others
O=C1C=C(N2CCOCC2)c2ccccc2C1=O,i,i,i,i,i,x,x,
CCOC(=O)C1(CCCc2ccccc2)CCN(Cc2cnn(C)c2)CC1,120*,i,i,i,i,x,x,
Cc1cccn2cc(-c3ccc4c(c3)NC(=O)CO4)nc12,i,-5.9*,i,i,i,i,i,HEK293 MPD ctr-2=-84%*;HEK293 MPD ctr 2-2=i;TRPC4 ctr mod=-16%*;TRPC4/MOR inh 2=i
CC(=O)c1ccc(NC(=O)CCC(=O)N2CC(C)Oc3ccc(C)cc32)cc1 (stereo unspecified),i,i,i,i,i,x,x,
COCCCn1c(SCC(=O)c2ccccc2)nc2ccccc2c1=O,i,i,i,i,i,x,x,
CCc1ccc(-c2cc(C)no2)cc1S(=O)(=O)N1CCN(C(=O)c2ccco2)CC1,i,i,i,i,i,x,x,
CCOC(=O)/C(=N\Nc1ccc(C(C)=O)cc1)c1csc(Nc2ccccc2)n1,i,i,i,i,i,x,x,
Clc1ccc(SCCCCN2CCNCC2)cc1,i,-7.5*,i,14*,i,i,i,TRPC4 sel inh 2=67%*;TRPC4 spec=i;HEK293 MPD ctr 2-1=i;HEK293 MPD ctr-1=2.5%*
COc1ccc(OCCNC(=O)C(c2ccccc2)c2ccccc2)cc1,i,i,i,i,i,x,x,
N#Cc1c2c(c(NCc3ccco3)n3c1nc1ccccc13)CCC2,i,i,i,i,i,x,x,
CCN1CCN(c2ccc(S(=O)(=O)N3CCCCC3)cc2NC(=O)c2ccc([N+](=O)[O-])o2)CC1,i,-7.5*,i,i,i,i,i,HEK293 MPD ctr-2=-130%*;HEK293 MPD ctr 2-2=i;TRPC4 ctr mod=-30%*;TRPC4/MOR inh 2=54%*
CCOC(=O)COc1c(OC)cc(Cl)cc1C1NC(=O)NC(C)=C1C(C)=O (stereo unspecified),i,i,i,i,i,x,x,
COc1cccc2c3c(c(C)nc12)CCN3c1ccccc1,i,-8.5*,i,i,i,68%*,i,HEK293 MPD ctr-2=-182%*;HEK293 MPD ctr 2-2=i;TRPC4 ctr mod=-33%*;TRPC4/MOR inh 2=72%*
CCN(CC)S(=O)(=O)c1ccc(OC)c(NC(=S)Nc2cc(C)ccc2C)c1,i,i,i,i,i,x,x,
CCOC(=O)/C=C1\SCC(=O)N1CC(=O)Nc1ccc(C(C)C)cc1,i,i,i,i,i,x,x,
COc1ccc(-c2nc3n(c2C)Cc2ccccc2-3)cc1,i,-6.2*,i,i,i,i,i,HEK293 MPD ctr-2=-70%*;HEK293 MPD ctr 2-2=i;TRPC4 ctr mod=-14%*;TRPC4/MOR inh 2=52%*
C(=N\Nc1nc(N2CCCCC2)nc(N2CCCCC2)n1)/c1c[nH]c2ccccc12,i,-7.9*,i,i,i,58%*,i,HEK293 MPD ctr-2=-56%*;HEK293 MPD ctr 2-2=i;TRPC4 ctr mod=-15%*;TRPC4/MOR inh 2=42%*
CN(c1ccccc1)S(=O)(=O)c1cccc(C(=O)N2CCN(c3ccccn3)CC2)c1,i,-7.2*,12*,i,i,64%*,94%*,HEK293 MPD ctr-2=144%*;HEK293 MPD ctr 2-2=i;TRPC4 ctr mod=38%*;TRPC4/MOR inh 2=i
FC(F)(F)c1cc(-c2ccccc2)nc(N2CCCCCC2)n1,i,i,i,i,i,x,x,
O=C(CN1C(=O)COc2ccccc21)N1CCCC1,i,i,i,i,i,x,x,
COc1ccccc1Nc1nc(N)nc(CSC(=S)N2CCCCC2)n1,i,-9.5*,11*,i,i,i,i,HEK293 MPD ctr-2=i;HEK293 MPD ctr 2-2=i;TRPC4 ctr mod=i;TRPC4/MOR inh 2=i
CCOC(=O)C1CCCN(C(=O)c2cnn3c(C(F)F)cc(-c4ccc(C)cc4)nc23)C1 (stereo unspecified),i,-6.2*,i,i,i,i,x,HEK293 MPD ctr-2=156%*;HEK293 MPD ctr 2-2=i;TRPC4 ctr mod=37%*;TRPC4/MOR inh 2=i
Cc1cc(C)nc(/N=C(\N)Nc2cccc(OCc3ccccc3)c2)n1,i,-5.4*,i,i,i,x,x,
CN1CCN(c2nc3c(c(=O)[nH]c(=O)n3C)n2CCSc2nnnn2-c2ccccc2)CC1,i,-8.5*,i,i,i,60%*,i,HEK293 MPD ctr-2=-236%*;HEK293 MPD ctr 2-2=i;TRPC4 ctr mod=-27%*;TRPC4/MOR inh 2=62%*
CC(C)[C@H](Nc1ccc(C(F)(F)F)cc1[N+](=O)[O-])C(=O)O,i,i,i,i,i,x,x,
O=C(NCC1OCCc2ccccc21)C1COc2ccccc2O1 (stereo unspecified),i,i,i,i,i,x,x,
